19 compounds from ChEMBL document CHEMBL1136517, “Optimization of alpha-acylaminoketone ecdysone agonists for control of gene expression” (Bioorg Med Chem Lett, 2003) can be followed below.

Experiment [1] addresses T1, Ecdysone receptor (Choristoneura fumiferana, UniProt O77240).
T1 sequence (O77240 whole entry): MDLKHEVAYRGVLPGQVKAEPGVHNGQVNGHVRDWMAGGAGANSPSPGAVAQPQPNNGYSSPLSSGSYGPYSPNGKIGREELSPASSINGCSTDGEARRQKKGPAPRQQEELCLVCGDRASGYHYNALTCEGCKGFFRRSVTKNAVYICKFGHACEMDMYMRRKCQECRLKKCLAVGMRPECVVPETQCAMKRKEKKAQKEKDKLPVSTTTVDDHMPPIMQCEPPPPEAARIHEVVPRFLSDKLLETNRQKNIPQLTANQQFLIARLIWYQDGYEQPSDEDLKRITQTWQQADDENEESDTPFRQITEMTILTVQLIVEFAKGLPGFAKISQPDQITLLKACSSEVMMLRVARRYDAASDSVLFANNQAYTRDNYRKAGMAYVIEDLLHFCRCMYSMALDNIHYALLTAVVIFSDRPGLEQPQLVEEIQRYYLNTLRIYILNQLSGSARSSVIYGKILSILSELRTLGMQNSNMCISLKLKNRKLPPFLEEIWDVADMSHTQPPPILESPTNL
The experiment is described as follows: Dose affording 50% of maximum transactivation for ecdysone receptor from Choristoneura fumiferana (CfEcR) and a luciferase reporter gene in CHO cells. It counts as functional, cell-based. The method, boiled down:
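CHO cells stably carrying GAL4 DBD(1-147)-CfEcR(DEF) and VP16-bRXR-LmUSP chimera cassettes (Zeocin selection), plus GAL4 RE-luciferase reporter (clone 27-63, hygromycin). Cells plated at 2.5 × 10⁴ cells mL⁻¹. DMSO ligand stocks diluted 300-fold; 8 concentrations, 33 to 0.01. Luciferase read 48 h after treatment. Value is the dose giving 50% of maximum transactivation.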

For experiment [2], the target named is T2, Ecdysone receptor (Choristoneura fumiferana) (UniProt O77240).
T2 sequence (whole entry): T1 sequence (O77240 whole entry)
Description: Ratio of maximum level of gene expression (ecdysone receptor and luciferase gene) of compound to maximum level of gene expression with GSTM-E expressed as RMFI. It counts as functional. In outline: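 CHO clone 27-63 stably carries GAL4 DBD–CfEcR(DEF) plus VP16–RXR/LmUSP chimera, selected with Zeocin. A GAL4-RE luciferase reporter was added and selected with hygromycin. Cells plated at 2.5 × 10⁴ cells/mL. DMSO ligand stocks diluted 300-fold, tested at 8 concentrations from 33 to 0.01. Luciferase measured 48 h after treatment. RMFI is maximum expression relative to that of the standard agonist control.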

Experiment [3] deals with T3, Ecdysone receptor (Bombyx mori) (UniProt P49881).
T3 sequence (whole entry): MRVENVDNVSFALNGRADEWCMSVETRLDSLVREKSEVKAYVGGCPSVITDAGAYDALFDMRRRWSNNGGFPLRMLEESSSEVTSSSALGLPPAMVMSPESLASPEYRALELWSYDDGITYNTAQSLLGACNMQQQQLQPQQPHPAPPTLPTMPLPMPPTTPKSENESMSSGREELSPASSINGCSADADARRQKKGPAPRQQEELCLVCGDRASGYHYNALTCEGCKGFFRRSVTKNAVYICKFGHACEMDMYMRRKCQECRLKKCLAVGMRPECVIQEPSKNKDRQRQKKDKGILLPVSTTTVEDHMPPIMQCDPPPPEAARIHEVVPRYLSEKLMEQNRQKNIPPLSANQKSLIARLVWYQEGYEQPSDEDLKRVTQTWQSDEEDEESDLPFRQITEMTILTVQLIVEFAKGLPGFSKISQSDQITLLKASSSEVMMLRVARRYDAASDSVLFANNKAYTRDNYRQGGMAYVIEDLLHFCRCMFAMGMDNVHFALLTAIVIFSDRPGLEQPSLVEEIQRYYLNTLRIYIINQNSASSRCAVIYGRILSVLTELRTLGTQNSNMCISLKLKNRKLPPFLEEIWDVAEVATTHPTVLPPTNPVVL
Description: Ratio of maximum level of gene expression (ecdysone receptor and beta-galactosidase receptor) of compound to maximum level of gene expression with GSTM-E expressed as RMFI. The class given is functional. In outline:
(§1)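 HEK-293 clone Z3 stably expressing BmEcR with a β-galactosidase reporter, selected with G418 (450) and puromycin (100 ng/mL). Cells seeded at 2.5 × 10⁴ cells/mL and held 24 h at 37 °C in 5% CO₂. Ligands came from 10 mM DMSO stocks diluted […] in medium, with final DMSO 0.03%. Bioluminescent β-gal read at 48 h, room temperature. Fold induction is treated RLU over DMSO RLU. EC50 is the dose giving 50% of maximum transactivation. RMFI is maximum expression relative to that of the standard agonist control.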

Experiment [4] has as its target T4, Ecdysone receptor (Bombyx mori, UniProt P49881).
T4 sequence (P49881 whole entry): T3 sequence (whole entry)
Description: Dose affording 50% of maximum transactivation for ecdysone receptor from Bombyx mori (BmEcR) and a beta-galactosidase reporter gene in HEK293 cell-line. It counts as functional, cell-based. In outline: as §1
On the technique in general: Reporter assays use an easily measured gene product as a stand-in for the process of interest.

A word on the EC50: it is the concentration at which the effect is half-maximal. The low end stands for an effect from little substance, the high end for a need for much substance. Turning to `COc1cccc(C(=O)NC2(C(=O)c3cc(C)cc(C)c3)CCOCC2)c1C`, the concentration for a half-maximal effect (EC50) in experiment [1] and in experiment [4] was 10000 nM throughout. For the same compound, the results for the Ratio in experiment [2] and in experiment [3] were 0.96 and 0.18, respectively.
Turning to `COc1ccccc1C(=O)C1(NC(=O)c2cccc(OC)c2C)CCCCCC1`, the EC50 in experiment [1] amounted to 3360 nM; in experiment [4], 1940 nM. Moreover, the Ratio was 0.66 in experiment [2] and 0.78 in experiment [3].
As to `COc1cccc(C(=O)NC2(C(=O)c3cc(C)cc(C)c3)CCCCCC2)c1C`, the EC50 came to 2970 nM in experiment [1] and 1610 nM in experiment [4]. Also, the Ratio came out at 0.88 in experiment [2] and 0.69 in experiment [3].
Regarding `CCc1ccc(C(=O)NC2(C(=O)c3cc(C)cc(C)c3)CCCCC2)cc1`, the Ratio in experiment [3] was 0.63. Also, a half-maximal effect in experiment [4] (EC50) was put at 1510 nM.
`CCc1c(OC)cccc1C(=O)NN(C(=O)c1cc(C)cc(C)c1)C(C)(C)C`: the figures for the half-maximal effective concentration (EC50) in experiment [1] and in experiment [4] were 410 nM and 250 nM, respectively. Further, the Ratio in experiment [2] and in experiment [3] was 1 each time.
On to `CCC(CC)(NC(=O)c1cccc(OC)c1C)C(=O)c1cc(C)cc(C)c1`, for which the concentration for a half-maximal effect (EC50) in experiment [1] is 6230 nM; in experiment [4], 4530 nM. In addition, the Ratio was found to be 0.54 in experiment [2] and 0.61 in experiment [3].
As for `CCc1c(C(=O)NC2(C(=O)c3cc(C)cc(C)c3)CCCCC2)ccc2c1OCCO2`, the EC50 worked out at 390 nM in experiment [1] and 740 nM in experiment [4]. For the same compound, the Ratio came out at 0.91 in experiment [2] and 0.89 in experiment [3].
On to `COc1cccc(C(=O)NC2(C(=O)c3cc(C)cc(C)c3)CCCC2)c1C`, for which the concentration for a half-maximal effect (EC50) in experiment [1] worked out at 1910 nM; in experiment [4] it was 1870 nM. In addition, the Ratio in experiment [2] was determined as 0.86; in experiment [3], 0.85.
Turning to `COc1cccc(C(=O)NC2(C(=O)c3cc(C)cc(C)c3)CC2)c1C`, the results for the 50% effective concentration (EC50) in experiment [1] and in experiment [4] were 33300 nM and 20400 nM, respectively. Further, the figures for the Ratio in experiment [2] and in experiment [3] were 0.09 and 0.22, respectively.
For `COc1cccc(C(=O)NC2(C(=O)c3cc(C)cc(C)c3)CCS(=O)(=O)CC2)c1C`, the concentration for a half-maximal effect (EC50) in experiment [1] was 30000 nM; in experiment [4], 15000 nM. The Ratio in experiment [2] was 0.04; in experiment [3], 0.1.
Consider `COc1cccc(C(=O)NC(C)(C)C(=O)c2cc(C)cc(C)c2)c1C`, for which the EC50 in experiment [1] turned out to be 41900 nM; in experiment [4] it was 10000 nM. Also, the Ratio in experiment [2] was found to be 0.29; in experiment [3] it was 0.17.
The corresponding values for `Cc1cc(C)cc(C(=O)C2(NC(=O)c3ccc4c(c3C)OCO4)CCCCC2)c1` are 3220 nM, 3680 nM, 0.91 and 0.81.
On to `COc1cccc(C(=O)NN(C(=O)c2cc(C)cc(C)c2)C(C)(C)C)c1C` [METHOXYFENOZIDE], for which the EC50 was 280 nM in experiment [1] and 100 nM in experiment [4]. In addition, the Ratio was 1.02 in experiment [2] and 1.03 in experiment [3].
The corresponding values for `COc1cccc(C(=O)NC2(C(=O)c3cc(C)cc(C)c3)CCSCC2)c1C` are 1800 nM, 1600 nM, 0.85 and 0.98.
The corresponding values for `COc1cccc(C(=O)NC2(C(=O)c3cc(C)cc(C)c3)CCC2)c1C` are 10000 nM, 8520 nM, 0.89 and 0.69.
For `COc1ccccc1C(=O)C1(NC(=O)c2cccc(OC)c2C)CCCCC1`, in that order: 1030 nM, 980 nM, 0.71 and 0.84.
Consider `CCc1c(OC)cccc1C(=O)NC1(C(=O)c2cc(C)cc(C)c2)CCCCC1`, for which the EC50 in experiment [1] was determined as 1250 nM; in experiment [4] it was 1810 nM. Also, the Ratio in experiment [2] stood at 0.89; in experiment [3] it was 0.85.
`COc1cccc(C(=O)NC2(C(=O)c3cc(C)cc(C)c3)CCCCC2)c1C`: the EC50 in experiment [1] is 1110 nM; in experiment [4] it was 1410 nM. Moreover, the Ratio in experiment [2] was found to be 0.96; in experiment [3], 0.99.
For `COc1ccccc1C(=O)C1(NC(=O)c2cccc(OC)c2C)CCCC1`, the concentration giving a half-maximal response (EC50) in experiment [1] came to 6610 nM; in experiment [4], 5160 nM. Besides, the Ratio in experiment [2] amounted to 0.67; in experiment [3], 0.7.
